The subject of this assay is Igrov ABCG2 cells + mitoxantrone, trypan blue viability, 3 d. Put plainly: ABCG2-mediated chemoresistance reversal and toxicity – Igrov cells, one SAR set, orthogonal assay for ABC transporter inhibitor project, SAR follow-up (AID 2830). The settings on record: for CC50: measured here: toxicity without chemotherapeutic (TD50). In outline: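 Also added: mitoxantrone as chemotherapeutic selective agent, fixed concentration / Test system: Igrove cells with ABCG2 / Input: 100,000 cells per mL / Dosing: compound at 1–100 µM / Times: 3-day compound exposure alongside mitoxantrone / Technique: trypan blue counts by microscopy / Read-out: compound concentration halving cell viability under mitoxantrone (CR50)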

Broadly, the EC50 is the midpoint of the concentration-response curve. By CC50 is commonly meant the concentration that lowers cell viability or growth by half.

Molecules are shown by their SMILES. Calls of active or inactive are those of the source.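 Rule for the calls: active = toxic dose over resistance-reversal dose ratio above 10, when the toxic dose is under 15 µM; inactive = the rest.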

In the case of `CC1=NN(c2ccc([N+](=O)[O-])cc2)C(=O)/C1=C/N(C)C`, the EC50 was 54.4 µM (inactive) and the CC50 was 78.4 µM.

Regarding `O=[N+]([O-])c1ccccc1-c1nc(-c2ccc(Br)o2)no1`, the EC50 was 15.6 µM (inactive) and the CC50 was 23.2 µM.

As to `CCCCN(C)C1=CC2=CC(=C(C#N)C#N)CCC2CC1` (stereo not given), the EC50 was 5.77 µM and the CC50 was found to be 67.8 µM.

In the case of `COc1ccc(/C=N/NC(=O)c2cccnc2)cc1CN1CCN(c2ccc(F)cc2)CC1`, the EC50 is 8.71 µM (inactive) and the CC50 stood at 15.4 µM.

With `N#Cc1ccc(-c2ccc(OCC(=O)NCCc3ccccc3)cc2)cc1`, the EC50 is 4.73 µM and the CC50 was above 100 µM.

For `Cc1cc(C)c(C#N)c(SCc2c(F)cccc2[N+](=O)[O-])n1`, the EC50 was 18.3 µM (inactive) and the CC50 was above 100 µM.

As for `CNc1nc2cc([N+](=O)[O-])c([N+](=O)[O-])cc2nc1NC`, the EC50 is 5.77 µM (inactive) and the CC50 was 7.32 µM.

`O=[N+]([O-])c1ccc(Nc2nc(Cl)nc(NCCO)n2)cc1`: the EC50 was 55.5 µM (inactive) and the CC50 is above 100 µM.

On to `CCN(CC)P(=O)(Nc1cccc(C(F)(F)F)c1)c1ccc(N(C)C)cc1NC(=O)c1ccco1` (stereo not given), for which the EC50 is 2.31 µM (inactive) and the CC50 was 19.8 µM.

`COC(=O)c1ccc(C(C(=O)NC2CCCCC2)N(Cc2ccccc2)C(=O)Cc2cccs2)cc1` (stereo not given): the EC50 is 8.93 µM and the CC50 was above 100 µM.

With `CCCCn1c(O)c(N=Nc2ccccn2)c2ccccc21`, the EC50 was 3.73 µM (inactive) and the CC50 is 7.62 µM.

For `CCOC(=O)c1cccc(NC(=O)c2cnc3ccccc3n2)c1`, the EC50 is 17.5 µM (inactive) and the CC50 turned out to be 67.8 µM.

Take `COc1ccc(-c2nn(-c3ccccc3)cc2/C=C/C(=O)N2CCN(c3ccccn3)CC2)cc1`: the EC50 was 1.22 µM and the CC50 is above 100 µM.

`Cc1nc2cc(-c3cccc(F)c3)nn2c(N2CCN(C(=O)c3ccco3)CC2)c1C`: the concentration for a half-maximal effect (EC50) was 0.419 µM and the CC50 is above 100 µM.

As for `CCOC(=O)c1c(NC(=O)CSc2ncccn2)sc2c1CCN(Cc1ccccc1)C2`, the EC50 is 0.117 µM (inactive) and the CC50 came to 2.61 µM.

(Values after PubChem BioAssay AID2830 (NMMLSC, 2010).)
